Assay results: the RNAGym collection of RNA variant scans (doi:10.1126/science.aae0568)
Fewer inactive variants are shown than the library holds.

B1: tRNA (parent)
chain: GUUCCGUUGGCGUAAUGGUAACGCGUCUCCCUCCUAAGGAGAAGACUGCGGGUUCGAGUCCCGUACGGAACG

Variants of: B1
Experiment: yeast fitness relative to wild type (ratio to wild type); higher = fitter; tRNA-Arg(CCU), competitive growth, 37 C, YPD
How it was run: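 Variants of the tRNA-Arg(CCU) gene were chemically synthesised with a 3% per-site mutation rate across 69 sites and placed at the native genomic locus in Saccharomyces cerevisiae. Six parallel replicates of the pooled strains were competed in YPD at 37°C for 24 hours, and gene amplicons from the start and end populations were read by 100-nucleotide paired-end sequencing. Darwinian fitness relative to wild type was derived from changes in genotype frequencies. Genotypes required ≥ 100 starting reads, and estimates < 0.5 were set to 0.5.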

Point of comparison: C30A C62A, yeast fitness 0.589. Against it:
- C30A G63U U64A — lower, ≤ 0.5
- C30A C33G A45U U59C — lower, 0.543
- C30G G41A — lower, 0.568
- C30G G41C — higher, 0.616
- C30A A65G G67C — lower, 0.526
- C30A A42C G56A A57U — lower, 0.558
- C29U C46G — higher, 1.02
- C30G C46G C61U — lower, ≤ 0.5
- C29U C34G A36C — lower, ≤ 0.5
- C30G A45C C61A G67C — lower, ≤ 0.5
- C30G C34G A37G — higher, 0.811
- C30G C31A — higher, 0.62
- C30G C31G — higher, 0.687
- C30A A45U C49A G50A G63U A70U — lower, ≤ 0.5
- C30G C33U C66U — lower, ≤ 0.5
- C30A A37C C60A G67C — lower, ≤ 0.5
- C30A C33U — higher, 0.738
- C30G A42G U64G — lower, ≤ 0.5
- C30A C49A A57U A70G — lower, 0.509
- C30G G39C G44A — lower, ≤ 0.5
- C30A G56U A65G C66U — lower, ≤ 0.5
- C30G C55A A65U — lower, 0.552
- C29U U35C C61G — higher, 0.672
- C29U C60G C62U — lower, 0.546
- C30G A36G A57U A65U — lower, 0.555
- C30G C31G C33G A37C — lower, ≤ 0.5
- C30A A45U C49A G51A C62G — lower, ≤ 0.5
- C30A G39C A57G — lower, ≤ 0.5
- C30G A45G U47C — lower, ≤ 0.5
- C30A A40G C66A — lower, ≤ 0.5
- C29U U35C A37C — lower, ≤ 0.5
- C30A G39A U47A G63C — lower, 0.528
- C30A C31A G38A C49U G52A C66U — lower, ≤ 0.5
- C30A G50A G67A — lower, 0.543
- C30A A36G — higher, 0.819
- C30G C33U G58A — lower, ≤ 0.5
- C30G C33U G58C — lower, 0.574
- C30A U32C — higher, 0.892
- C30A U32G — higher, 0.624
- C30G C34A G52C — lower, ≤ 0.5
- C30G C66A — lower, ≤ 0.5
- C30G C66U — higher, 0.606
- C30G C66G — lower, 0.574
- C29U C55G — higher, 0.614
- C30A C46U — higher, 0.939
- C29U G50C C60A — lower, ≤ 0.5
- C30A A42G G44A — higher, 0.704
- C30A C49A C61U — lower, ≤ 0.5
- C30A A43U A65U — higher, 0.608
- C29U G52A — higher, 0.728
- C30G C55G A57C U59C — lower, ≤ 0.5
- C30A G67A — higher, 0.822
- C29U C61G — higher, 0.658
- C29U C61A — higher, 0.611
- C30G A36G U53A G68A — lower, ≤ 0.5
- C29U G38C G63A — lower, ≤ 0.5
- C30A U47C C66U A70U — lower, ≤ 0.5
- C30G C34U C49G — higher, 0.615
- C29U U47A A65C — lower, ≤ 0.5
- C30G C31G U32A C33U A65U — lower, ≤ 0.5
- C30A A45C C46U — higher, 0.613
- C30G C34G A40C C66A A69C — lower, 0.527
- C30A G63A — higher, 0.83
- C29U U32A — higher, 0.83
- C29U G48C G50A — lower, ≤ 0.5
- C30G C31U A57G U59A — lower, ≤ 0.5
- C30A C34A C49U — lower, ≤ 0.5
- C29U G58A — higher, 1.02
- C30A C55U — higher, 0.686
- C30A C55G — higher, 0.596
- C30A A69U — higher, 0.963
- C30A A43C A65G — higher, 0.97
- C30G A70G — higher, 0.722
- C30G A70C — higher, 0.719
- C30A C34A — higher, 0.76
- C30A C34U — higher, 0.752
- C30A U47C C61A A65C — lower, ≤ 0.5
- C30A C46G G51A — higher, 0.593
- C29U U53C — higher, 0.843
- C29U G63A — higher, 0.803
- C29U G51A G56A G63C — lower, 0.528
- C30A U59G A69G — higher, 0.599
- C30A C46U G52C C66U — lower, ≤ 0.5
